Source: PubChem BioAssay (Columbia University Molecular Screening Center)
INS promoter act: activators of insulin promoter-driven GFP, primary screen, imaging, TRM-6 cells (human fetal islet line), eGFP reporter, cell count; plate-scaled: unstimulated 0, stimulated control 100; activation, % at 2 µM; 130,000 tested, 0.81% active; AID 1296, 2008;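 active means activation at 2 µM above a set limit, confirmed on inspection of the cell images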;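 further: share of cells whose green reporter signal exceeds an intensity cutoff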
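System – TRM-6 insulin promoter–eGFP reporter cells · Probe or stimulus – 0.75 µM tamoxifen as reporter inducer · Dosing – single-point 2 µM compound dose · Incubation – tamoxifen pre-incubation 15 h overnight, then compound exposure 48 h at 37 °C · Measured by – fixed-cell fluorescence microscopy, eGFP plus Hoechst · Evaluation – percent GFP-positive cells normalized to per-plate controls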
Active calls of the source: *; [ ] = dose if it differs, or a comment. The full list was thinned out, with hits kept by preference.

SMILES	INS promoter act
CN1/C(=C\C=Nc2ccc3ccccc3c2)C(C)(C)c2ccccc21	6
O=[N+]([O-])c1ccc(N2CCN(S(=O)(=O)c3ccc4ccccc4c3)CC2)cc1NCC1CCCO1 (stereo unspecified)	8
CCCCN1C(=O)C(O)(CC(=O)c2ccccc2OC)c2ccccc21 (stereo unspecified)	-2
CCCCNC(=S)N1CCn2cccc2C1c1ccccc1 (stereo unspecified)	0
O=c1[nH]c(CS(=O)(=O)c2ccccc2)nc2ccccc12	6
O=C(NC(=S)Nc1nc2ccccc2s1)c1cccs1	-7
COC(=O)C1CCCN1C(=O)COc1ccc(Br)cc1Cl (stereo unspecified)	438*
O=C(NC12CC3CC(CC(C3)C1)C2)c1ccc(-c2ccccc2Cl)o1	219*
C/C(=N\NC(=O)c1cccc(Cl)c1)c1cccc(NC(=O)C(C)C)c1	3
Cc1occc1C(=O)N1CCN(Cc2ccccc2)CC1	0
CCOC(=O)c1c(C)[nH]c(C)c1C(=O)CSc1ncccn1	-3
COc1cccc(C(=O)C2CCCN(Cc3cn(CC(N)=O)c4ccccc34)C2)c1 (stereo unspecified)	6
COc1cc(C(=O)Nc2c(C)cc(C)cc2C)c([N+](=O)[O-])cc1OC	-7
CCCCP(=O)(CCCC)Cc1ccccc1O	610*
Cc1ccc(OCCCC(=O)NCc2ccco2)c(C)c1	0
Cn1ncc(Cl)c1C(=O)Nc1sc2c(c1C(N)=O)CCC2	-14
O=C(CN1CCN(c2cccc(Cl)c2)CC1)N1CCCC1	-7
COc1ccc(N2CCN(C(CNS(C)(=O)=O)c3ccco3)CC2)cc1 (stereo unspecified)	-3
O=C(COc1ccc(Cl)cc1Cl)NNC(=S)NCc1ccco1	167
O=C(O)c1cc(S(=O)(=O)NCC2CCCO2)ccc1Cl (stereo unspecified)	-9
CCC(=O)Nc1nc2nc(C)cc(=O)n2[nH]1	-4
O=C(CSc1nnc(-c2ccc(Cl)cc2)n1Cc1ccco1)NCc1ccc2c(c1)OCO2	80*
Cc1ccc(Cn2nnc3c(=O)n(CC(=O)NCc4ccccc4)cnc32)cc1	-10
COc1ccccc1/C=C/C(=O)N1CCC(c2ccccc2)C1 (stereo unspecified)	3
COc1ccc(CNC(=O)C(c2ccco2)N(Cc2cccs2)C(=O)Cc2cccs2)cc1 (stereo unspecified)	80*
SMILES	INS promoter act
Cc1cc(=O)oc2c(CN3CC(C)OC(C)C3)c(O)c(Cl)cc12 (stereo unspecified)	8
CN(Cc1cn(-c2ccccc2)nc1-c1cc2ccccc2o1)C(=O)CCC(=O)O	108
O=C(Nc1ccc(Br)cc1)c1ccco1	557*
CCOc1cccc(C(=O)N2CCCCC2c2cccnc2)c1 (stereo unspecified)	164*
O=C(COc1ccc(Cl)c(Cl)c1)NN1C(=O)C2C(C1=O)C1C=CC2C12CC2 (stereo unspecified)	6
CCOC(=O)CN1C(=O)S/C(=C/c2cc(C)n(C)c2C)C1=O	2
CCOC(=O)c1c(NC(=O)C2CCN(S(=O)(=O)c3cccs3)CC2)sc(C)c1C	454*
CN(Cc1cccs1)CC(O)COCc1ccco1 (stereo unspecified)	-5
CO/N=C(/CS(=O)(=O)c1ccc(C)cc1)c1ccc(OC)cc1	3
Cc1ccc(-n2c(=O)c3ccccc3n(CC(=O)NCc3ccco3)c2=O)cc1	-73
COc1ccc(OC)c(NS(=O)(=O)c2ccc(NC(=O)c3ccc(NS(C)(=O)=O)cc3)cc2)c1	2
C=CCn1c(SCc2ccc(C#N)cc2)nnc1-c1cccc(OC)c1	164*
COc1ccc(OC)c(NC(=O)CNC(=O)Cn2c(C)cc3ccccc3c2=O)c1	-10
S=c1[nH]nc(-c2ccco2)n1Cc1ccccc1	407*
CC1CN(c2nc3ccccc3cc2-c2ccccc2)CC(C)O1 (stereo unspecified)	-8
CCN(c1ccccc1)S(=O)(=O)c1cc(C(=O)Oc2ccc3c(C)cc(=O)oc3c2)ccc1C	3
Cc1ccc(CNC(=O)C2CCN(S(=O)(=O)N3CCC4(CC3)OCCO4)CC2)cc1	-6
N#CCC(=O)N/N=C/c1cc(-c2ccccc2)n(-c2ccc(Cl)cc2)c1-c1ccccc1	0
COC(=O)C(CCSC)NC(=O)c1cc2c(n(-c3ccccc3)c1=O)CC(C)(C)CC2=O (stereo unspecified)	8
COc1ccc(C(=O)Nc2c(C)csc2C(=O)O)cc1	5
CCCCNC(=O)[C@H](Cc1c[nH]c2ccccc12)NC(=O)c1ccccc1Cl	109
COc1ccc(-n2cc(CNCCc3cnc[nH]3)c(-c3cccc(F)c3)n2)cc1	-2
Cc1ccc(C)c(NC(=O)Cn2nc([N+](=O)[O-])c(Br)c2C)c1	0
CC(C)(C)C(=O)CC(=O)Nc1ccc(Cl)c(N)c1	0
Cc1noc(C)c1CSc1ccc2ccccc2n1	105*
SMILES	INS promoter act
Cc1ccccc1N1C(=O)CC2(CCCC2)CC1=O	115
CCCCN(Cc1ccccc1)S(=O)(=O)c1cc(Br)cc2c1N(C(C)=O)C(C)C2 (stereo unspecified)	0
Cc1cc(C(=O)NCCCn2ccnc2)sc1-c1ccccc1	531*
COc1cccc(C2CC(c3ccc(NS(C)(=O)=O)cc3)=NN2C(=O)c2ccccc2)c1OC (stereo unspecified)	0
CCOc1ccccc1NC(=O)C(NCC1(N2CCCCC2)CCCCC1)c1ccccc1 (stereo unspecified)	129
CC1=C(C(=O)OCc2ccccc2)C(c2cccnc2)n2nnnc2N1 (stereo unspecified)	-3
